NALP3 yeast inh: inhibitors of NALP3 inflammasome in yeast | AID 2825 | 330,000 compounds, 0.39% hits | Yeast reconstituted NLRP3/ASC/caspase-1, beta-gal luminescence, 24 h | inhibition, % at 10 µM;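 active means inhibition of 50% or more; inactive means inhibition below 50%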;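 further: plate controls were induced DMSO wells for no effect and uninduced yeast grown without galactose for full effect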
NALP1 inh: NALP1 inhibition; S. cerevisiae NALP1/ASC/caspase-1 growth, X-gal OD620, 72 h; inhibition, % at 10 µM; 280,000 compounds, 0.61% hits; AID 2071; in the data active means inhibition mostly above about 24%, no sharp cut-off; inactive means mostly below about 32%
VIM-2 inhibitor: inhibitors of Pseudomonas aeruginosa VIM-2 metallo-beta-lactamase; purified VIM-2, nitrocefin hydrolysis, epi-absorbance fluorescence; inhibition, % at 5.6 µM; 290,000 compounds, 0.89% hits; AID 1527;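 active means inhibition above the mean of all tested compounds plus 3 SD, cutoff set per screening run, cut at about 7.5% in these data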;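 further: red hydrolysis product quenches plate fluorescence so inhibitors raise well fluorescence; 0% = enzyme with DMSO and 100% = DMSO without enzyme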
Mot1-301 SUMO: SUMOylation pathway inhibition by Mot1-301 growth rescue | S. cerevisiae Mot1-301 growth rescue, ATP luminescence, 38.5C; percent above DMSO median, 100 means doubled | growth rescue, % at 18.8 µM | 320,000 compounds, 1% hits | AID 2716;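 active means every valid replicate shows activation above 250% relative to neutral control wells; inactive means the rest, any valid replicate at or below 250%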;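 further: OY570 slx delta 5 strain wells were the positive control but not used for scaling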
IMP-1 inhibitor: inhibitors of Pseudomonas aeruginosa IMP-1 metallo-beta-lactamase; purified IMP-1, nitrocefin hydrolysis, epi-absorbance fluorescence; inhibition, % at 5.6 µM; 290,000 compounds, 0.45% hits; AID 1556;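 active means inhibition above the mean plus 3 SD of all compounds in the same screening run, cut at about 4.5% in these data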;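 further: 0% = IMP-1 with DMSO and 100% = DMSO wells lacking enzyme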
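System: purified recombinant IMP-1 beta-lactamase. Medium: Zinc- and detergent-supplemented HEPES buffer, pH 7.1. Compound: one 5.6 µM dose […]. Schedule: 15 min preincubation plus 25 min reaction at 25 °C. Technique: Epi-absorbance fluorescence, 480 nm excitation, 530 nm emission.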
PolyA inh: blocks polyadenylation in yeast reporter cells. 300,000 compounds, 0.02% hits. activity score, % at 12 µM. AID 1875. S. cerevisiae SKY197-pL101 polyadenylation reporter, beta-gal luminescence; efflux-impaired pdr1/pdr3 knockout yeast; score 100 = 6 SD above DMSO;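 active means lowest replicate activity score at least 50, where 100 means six control SD above control mean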;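 further: yeast exposed to compound for 9 h at 30 °C; higher score means more reporter readthrough which indicates perturbed polyadenylation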
Active calls of the source: *; ? = inconclusive; · = not tested or not shown; + = active, no number; ! = repeats disagree. Most compounds without a hit are left out; they make up all but 2.9% or so of the library.

SMILES	NALP3 yeast inh	NALP1 inh	VIM-2 inhibitor	Mot1-301 SUMO	IMP-1 inhibitor	PolyA inh
O=C(CSc1nnc(C2CC2)n1Cc1ccccc1)c1ccc(S(=O)(=O)N2CCOCC2)cc1	7	32	23*	70	-3	3
COc1ccc(C(C(=O)NC(C)C)N(C(=O)CCC(=O)Nc2nccs2)c2ccccc2F)cc1 (stereo not drawn)	-13	33*	-3	-5	-3	2
O=C(COC(=O)c1c(F)cccc1F)Nc1ccc2[nH]c(=O)[nH]c2c1	0	28	-1	76	-2	-8
O=C(NCc1cccc2[nH]ccc12)C1CCC(=O)N(CCc2ccc(Cl)cc2)C1 (stereo not drawn)	8	5	-1	-19	-1	-4
O=C(c1ccccc1F)N1CCN(C2CCC(c3ccccc3)CC2)CC1 (stereo not drawn)	7	6	-5	282*	-3	-30
O=C1CN=C(Nc2ccccc2Cl)N1c1ccccc1	27	34*	-3	-9	-4	6
O=C(NCCCn1ccnc1)C(=O)NCC1OCCN1S(=O)(=O)c1ccccc1 (stereo not drawn)	9	7	5	182	13*	7
O=C(COc1ccc2c3c(c(=O)oc2c1)CCCC3)N1C[C@H]2C[C@@H](C1)c1cccc(=O)n1C2	-4	9	9.1*	413	1	1
COc1cccc(CNS(=O)(=O)c2c(C(=O)N3CCCCCC3)c(C)n(C)c2C)c1	13	-2	-4	-10	-3	7
O=C(CCC1CCCC1)c1c(O)c2ccccc2oc1=O	35	40*	-2	-1	-3	-14
CCn1c2c(c3cc(Cl)ccc31)CCCC2=O	44	22	2	3	-1	1
Cc1cc(NC(=O)CSCc2nc(-c3cccc(F)c3)oc2C)no1	18	40*	-5	-13	-4	9
COc1ccc(/C=N\NC(=O)COc2ccc(C(C)(C)C)cc2)cc1Cn1nc(C)cc1C	18	38*	-4	13	-3	-3
CCN(CC(=O)Nc1ccc(S(=O)(=O)N2CCCC2)cc1)CC(=O)Nc1ccccc1C(F)(F)F	23	·	·	-12	·	·
COc1cc(Nc2c3c(nc4ccccc24)CCC3)cc(OC)c1OC	6	0	2	10	-2	14
Fc1ccc(-c2csc(N3CCC(c4ccccc4)C3)n2)cc1 (stereo not drawn)	3	32*	-1	934	-4	8
Cc1cccc(CS(=O)(=O)c2ncc(CO)n2C)c1	2	14	2	1	-2	-1
CN(CC(=O)NCCc1ccc(S(N)(=O)=O)cc1)CC(=O)Nc1cccc(F)c1	14	·	·	·	·	·
COc1ccc(-c2ccnc3ncnn23)cc1	9	0	-2	17	-2	-3
CCCN1CCN(CCCNC(=O)CCCn2nc(C)c3sc4ccccc4c3c2=O)CC1	9	32	5	352*	-1	16
COCCCNCCCCOc1ccc(Br)cc1C	28	37	-5	269*	-3	-2
O=C(CCCn1c(=O)c2cccn2c2cccnc21)N1CCN(c2ccccc2F)CC1	12	13	1	-2	-1	10
CC(C)c1ccc(CNC(=O)C(=O)NCCCn2ccnc2)cc1	2	0	-1	-6	30*	?
Cn1nnnc1Sc1ncnc2scc(-c3ccsc3)c12	27	·	·	110	·	·
CCOC(=O)c1cc(NC(=O)N(CC)CC)c(C)nc1C	5	37*	-6	-20	-3	5
SMILES	NALP3 yeast inh	NALP1 inh	VIM-2 inhibitor	Mot1-301 SUMO	IMP-1 inhibitor	PolyA inh
CCOC(=O)c1ccccc1NC(=O)c1c(O)c2ccccc2n(CC)c1=O	16	21	0	-6	-8	·
CN1CCN(CC(O)COc2ccc(OCC(O)CN3CCN(C)CC3)cc2)CC1 (stereo not drawn)	20	18	-1	70	1	18
CCCCn1c(SCC(=O)N2CCCc3ccccc32)nc2c1c(=O)n(C)c(=O)n2C	-15	8	-3	-11	-1	4
Cc1cccc(CN2CCSc3sccc3C2=O)c1	38	-10	-2	-7	-3	-12
Cc1cc(C)c(NS(=O)(=O)c2ccc(Cl)c(C(=O)O)c2)c(C)c1	20	2	-1	6	0	-3
Cc1ccc(/C=C2/SC(=O)NC2=S)o1	11	7	4	·	5.3*	·
Cc1c(OCC(=O)NC(Cc2ccc(Cl)cc2)C(=O)O)ccc2c3c(c(=O)oc12)CCCC3 (stereo not drawn)	-11	13	1	5	-4	-1
CC1Oc2ccccc2C=C1/C=N/Nc1ccc(C(=O)O)cc1 (stereo not drawn)	23	-31	-1	402*	-3	-17
CCOc1ccc(N2C(=O)CC(Sc3nc4ccc(OCC)cc4s3)C2=O)cc1 (stereo not drawn)	19	·	-4	41	-1	-13
CNC(=S)N/N=C(\C)c1cccc([N+](=O)[O-])c1	-8	7	-4	45	-4	13
Cc1ccc(CNC(=O)C2CCN(S(=O)(=O)c3cccnc3)CC2)cc1	11	19	-3	16	-1	18
CC(=O)Nc1cccc(NC(=O)CCN2C(=O)c3ccccc3S2(=O)=O)c1	12	·	·	-1	·	18
Cn1c(CNC(=O)C(Cc2ccccc2)NC(=O)c2cccc(F)c2)cc(=O)n(C)c1=O (stereo not drawn)	16	39	1	5	0	4
O=C1c2cccc3c(N4CCCCC4)ccc(c23)C(=O)N1c1ccccn1	6	6	3	2	5.8*	-15
N#CCc1nnc2n1-c1ccccc1CCC2	11	4	-2	-14	12*	14
COc1cccc(/C=N/NC(=O)c2ccc(COc3ccc(Cl)cc3Cl)o2)c1	1	27	-5	322*	-2	-1
O=C(NCCCn1ccnc1)C(=O)NCC1OCCCN1S(=O)(=O)c1ccccc1 (stereo not drawn)	-6	21	-1	-1	10*	-1
COc1ccc(NC(=O)CCC(=O)c2cccs2)cc1S(=O)(=O)Nc1ccccc1Cl	14	27	-2	-2	5.2*	0
COCC(=O)N(Cc1nc2sc(C)c(C)c2c(=O)[nH]1)C1CCCCC1	5	·	-2	-7	-4	-13
O=C(c1ccc(Cl)cc1)C(CN1CCCC1)c1ccccc1 (stereo not drawn)	24	43*	0	-31	-2	-72
CCn1c(SCC(=O)Nc2cc(C)on2)nnc1-c1ccco1	3	39*	-2	-7	-5	8
CCN(CC(=O)Nc1c(F)cccc1F)C(=O)c1cc(C)nc2ccccc12	-2	·	·	-7	·	2
CCOc1ccc(Oc2c(C)oc3cc(O)ccc3c2=O)cc1	8	25*	1	-13	1	12
CN(C(=O)CN1C(=O)c2ccccc2S1(=O)=O)C1CCCCC1	18	·	·	11	·	·
Cc1cccc(C)c1-n1nnnc1C(C)(C)N1CCN(N=O)CC1	-12	37*	-3	-2	-3	11
